Numbering of substitutions follows the chain as printed.
How the values were obtained:
Details in all cases: stereoisomer not certain
O5AP2 A105T = tested on: T1, O5AP2 A105T
T1 sequence (whole entry): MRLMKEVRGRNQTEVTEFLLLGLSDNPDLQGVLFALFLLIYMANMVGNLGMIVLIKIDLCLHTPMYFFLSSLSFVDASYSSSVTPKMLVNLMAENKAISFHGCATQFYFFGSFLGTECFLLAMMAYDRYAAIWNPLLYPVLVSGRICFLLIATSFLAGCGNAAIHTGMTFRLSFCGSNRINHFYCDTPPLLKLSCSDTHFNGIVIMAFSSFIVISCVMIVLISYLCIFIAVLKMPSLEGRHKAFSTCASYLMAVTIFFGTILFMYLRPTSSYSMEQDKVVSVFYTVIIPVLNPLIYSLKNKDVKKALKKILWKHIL
In short: (§1)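 Assay methods differ from source to source, frequently being transient luciferase assays in mammalian cell lines. For each receptor–molecule pair, the label responsive (active) applies when the original authors judged the measured signal statistically different from baseline, and non-responsive (inactive) applies otherwise.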

O5AU1 = tested on: T2, O5AU1
T2 sequence (whole entry): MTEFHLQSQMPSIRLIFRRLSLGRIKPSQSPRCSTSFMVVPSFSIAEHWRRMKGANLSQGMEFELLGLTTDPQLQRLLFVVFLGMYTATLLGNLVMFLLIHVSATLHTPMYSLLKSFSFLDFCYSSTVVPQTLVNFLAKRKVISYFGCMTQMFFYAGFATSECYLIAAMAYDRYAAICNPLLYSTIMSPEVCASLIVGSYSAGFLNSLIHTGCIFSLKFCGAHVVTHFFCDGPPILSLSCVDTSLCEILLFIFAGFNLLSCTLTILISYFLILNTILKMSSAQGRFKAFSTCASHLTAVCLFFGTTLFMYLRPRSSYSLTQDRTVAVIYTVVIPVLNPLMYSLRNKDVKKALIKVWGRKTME
In short: as §1

O5H14 = tested on: T3, O5H14
T3 sequence (whole entry): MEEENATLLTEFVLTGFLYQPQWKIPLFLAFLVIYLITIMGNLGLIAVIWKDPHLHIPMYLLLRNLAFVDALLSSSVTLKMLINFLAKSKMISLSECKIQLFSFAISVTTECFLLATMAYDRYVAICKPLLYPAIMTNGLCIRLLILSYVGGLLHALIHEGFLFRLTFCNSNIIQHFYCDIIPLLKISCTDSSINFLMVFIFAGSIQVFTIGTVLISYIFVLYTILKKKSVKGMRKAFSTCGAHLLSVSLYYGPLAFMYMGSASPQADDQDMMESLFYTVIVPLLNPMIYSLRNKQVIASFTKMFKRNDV
In short: as §1

O5H15 V108I S148T T167S = tested on: T4, O5H15 V108I S148T T167S
T4 sequence (whole entry): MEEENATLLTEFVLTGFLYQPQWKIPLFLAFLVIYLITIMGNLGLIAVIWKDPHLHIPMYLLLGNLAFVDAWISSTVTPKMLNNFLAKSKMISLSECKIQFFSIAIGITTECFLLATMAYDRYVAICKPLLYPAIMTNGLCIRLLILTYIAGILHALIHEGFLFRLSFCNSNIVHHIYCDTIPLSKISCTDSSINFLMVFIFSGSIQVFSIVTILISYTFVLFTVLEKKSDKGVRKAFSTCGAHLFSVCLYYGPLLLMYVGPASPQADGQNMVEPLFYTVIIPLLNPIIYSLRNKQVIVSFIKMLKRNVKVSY
In short: as §1

O6C65 T222A = tested on: T5, O6C65 T222A
T5 sequence (whole entry): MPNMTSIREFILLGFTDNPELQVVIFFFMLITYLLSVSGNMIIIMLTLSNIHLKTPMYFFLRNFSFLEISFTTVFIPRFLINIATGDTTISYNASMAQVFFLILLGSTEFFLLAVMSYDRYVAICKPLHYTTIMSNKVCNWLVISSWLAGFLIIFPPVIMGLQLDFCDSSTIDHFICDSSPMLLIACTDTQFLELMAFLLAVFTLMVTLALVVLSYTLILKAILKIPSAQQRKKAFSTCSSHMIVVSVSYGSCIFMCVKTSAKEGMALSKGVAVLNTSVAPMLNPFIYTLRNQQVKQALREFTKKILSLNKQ
In short: as §1

O6C70 L181P = tested on: T6, O6C70 L181P
T6 sequence (whole entry): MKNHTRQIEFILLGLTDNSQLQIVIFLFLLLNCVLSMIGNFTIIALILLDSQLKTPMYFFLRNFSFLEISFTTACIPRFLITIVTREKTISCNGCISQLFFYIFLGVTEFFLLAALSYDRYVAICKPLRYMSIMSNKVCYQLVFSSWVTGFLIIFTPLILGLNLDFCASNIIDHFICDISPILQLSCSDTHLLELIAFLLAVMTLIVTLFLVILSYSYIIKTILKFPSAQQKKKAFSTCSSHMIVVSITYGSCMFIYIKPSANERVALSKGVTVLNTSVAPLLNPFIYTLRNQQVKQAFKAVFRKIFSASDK
In short: as §1

O7E24 S193F P242S = tested on: T7, O7E24 S193F P242S
T7 sequence (whole entry): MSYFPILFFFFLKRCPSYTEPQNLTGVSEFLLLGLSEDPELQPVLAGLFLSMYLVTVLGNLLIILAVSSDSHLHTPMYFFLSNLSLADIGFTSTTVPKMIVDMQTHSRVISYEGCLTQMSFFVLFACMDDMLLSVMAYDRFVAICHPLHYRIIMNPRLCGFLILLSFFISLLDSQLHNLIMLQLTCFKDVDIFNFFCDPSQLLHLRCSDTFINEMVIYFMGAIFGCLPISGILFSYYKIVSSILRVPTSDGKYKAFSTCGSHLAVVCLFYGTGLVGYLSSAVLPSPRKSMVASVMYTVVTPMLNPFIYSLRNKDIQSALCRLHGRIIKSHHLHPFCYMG
In short: as §1

O7E24 = tested on: T8, O7E24
T8 sequence (whole entry): T7 sequence (whole entry) with F193S
In short: as §1

OR10A2 (Homo sapiens) = biological target: T9, OR10A2 (Homo sapiens) (UniProt Q9H208)
T9 sequence (whole entry): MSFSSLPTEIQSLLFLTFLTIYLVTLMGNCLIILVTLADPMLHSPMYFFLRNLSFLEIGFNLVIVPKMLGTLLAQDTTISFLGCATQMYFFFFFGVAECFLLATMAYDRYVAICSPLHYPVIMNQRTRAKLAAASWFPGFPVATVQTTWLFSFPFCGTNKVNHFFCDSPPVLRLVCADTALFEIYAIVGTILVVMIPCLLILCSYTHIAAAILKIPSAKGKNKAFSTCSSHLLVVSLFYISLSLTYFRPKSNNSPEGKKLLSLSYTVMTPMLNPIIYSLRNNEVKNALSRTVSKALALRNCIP
In short: as §1

OR10A3 (Homo sapiens) = biological target: T10, OR10A3 (Homo sapiens) (UniProt P58181)
T10 sequence (whole entry): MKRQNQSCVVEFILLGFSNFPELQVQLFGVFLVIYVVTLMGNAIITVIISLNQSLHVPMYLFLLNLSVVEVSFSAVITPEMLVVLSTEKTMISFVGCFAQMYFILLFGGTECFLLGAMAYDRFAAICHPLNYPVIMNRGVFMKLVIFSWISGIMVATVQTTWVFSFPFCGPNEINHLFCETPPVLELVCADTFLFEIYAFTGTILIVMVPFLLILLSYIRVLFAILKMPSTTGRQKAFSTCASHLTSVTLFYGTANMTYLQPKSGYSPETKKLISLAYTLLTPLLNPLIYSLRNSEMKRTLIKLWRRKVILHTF
In short: as §1

OR10A4 (Homo sapiens) = biological target: T11, OR10A4 (Homo sapiens) (UniProt Q9H209)
T11 sequence (whole entry): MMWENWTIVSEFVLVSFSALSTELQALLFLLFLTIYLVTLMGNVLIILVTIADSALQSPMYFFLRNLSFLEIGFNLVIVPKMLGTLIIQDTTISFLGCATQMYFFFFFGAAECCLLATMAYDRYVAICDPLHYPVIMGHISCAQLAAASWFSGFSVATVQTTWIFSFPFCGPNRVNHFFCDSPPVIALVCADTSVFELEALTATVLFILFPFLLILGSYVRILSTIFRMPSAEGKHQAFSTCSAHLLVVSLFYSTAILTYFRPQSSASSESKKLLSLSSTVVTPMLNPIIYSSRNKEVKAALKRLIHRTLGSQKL
In short: as §1

OR10A5 (Homo sapiens) = biological target: T12, OR10A5 (Homo sapiens) (UniProt Q9H207)
T12 sequence (whole entry): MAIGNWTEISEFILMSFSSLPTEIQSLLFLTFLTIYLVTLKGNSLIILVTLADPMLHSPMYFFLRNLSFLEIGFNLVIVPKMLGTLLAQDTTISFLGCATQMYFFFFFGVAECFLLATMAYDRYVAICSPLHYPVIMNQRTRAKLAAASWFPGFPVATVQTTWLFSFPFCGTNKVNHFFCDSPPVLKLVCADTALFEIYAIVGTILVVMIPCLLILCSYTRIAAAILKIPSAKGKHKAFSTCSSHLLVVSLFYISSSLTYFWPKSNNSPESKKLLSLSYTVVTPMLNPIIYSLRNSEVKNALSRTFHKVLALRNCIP
In short: as §1

OR10A6 (Homo sapiens) = biological target: T13, OR10A6 (Homo sapiens) (UniProt Q8NH74)
T13 sequence (whole entry): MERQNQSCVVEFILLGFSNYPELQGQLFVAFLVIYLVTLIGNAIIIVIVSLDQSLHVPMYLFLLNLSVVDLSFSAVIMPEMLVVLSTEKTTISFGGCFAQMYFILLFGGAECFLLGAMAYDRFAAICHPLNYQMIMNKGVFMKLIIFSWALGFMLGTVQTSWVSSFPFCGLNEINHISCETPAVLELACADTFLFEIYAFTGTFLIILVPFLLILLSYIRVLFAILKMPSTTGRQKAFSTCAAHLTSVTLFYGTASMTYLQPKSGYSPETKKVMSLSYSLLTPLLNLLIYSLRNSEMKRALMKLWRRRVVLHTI
In short: as §1

OR10A7 (Homo sapiens) = biological target: T14, OR10A7 (Homo sapiens) (UniProt Q8NGE5)
T14 sequence (whole entry): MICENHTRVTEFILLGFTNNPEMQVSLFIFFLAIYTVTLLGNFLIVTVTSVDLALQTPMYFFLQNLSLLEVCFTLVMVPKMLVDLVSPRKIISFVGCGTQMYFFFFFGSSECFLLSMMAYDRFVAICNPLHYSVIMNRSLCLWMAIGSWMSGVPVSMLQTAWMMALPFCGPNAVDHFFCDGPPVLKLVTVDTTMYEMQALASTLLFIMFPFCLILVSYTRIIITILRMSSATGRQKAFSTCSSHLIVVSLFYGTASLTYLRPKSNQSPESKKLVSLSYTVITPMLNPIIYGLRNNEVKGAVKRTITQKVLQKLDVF
In short: as §1

OR10AD1 (Homo sapiens) = biological target: T15, OR10AD1 (Homo sapiens) (UniProt Q8NGE0)
T15 sequence (whole entry): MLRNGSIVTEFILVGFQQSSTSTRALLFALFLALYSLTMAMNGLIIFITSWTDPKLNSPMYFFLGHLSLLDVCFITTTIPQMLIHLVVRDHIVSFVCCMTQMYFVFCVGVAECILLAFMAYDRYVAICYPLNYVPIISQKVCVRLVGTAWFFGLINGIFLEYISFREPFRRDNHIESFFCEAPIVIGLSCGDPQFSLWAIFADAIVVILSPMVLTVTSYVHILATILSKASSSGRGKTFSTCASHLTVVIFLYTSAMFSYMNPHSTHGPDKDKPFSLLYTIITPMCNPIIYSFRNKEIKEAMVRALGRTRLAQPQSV
In short: as §1

OR10AG1 (Homo sapiens) = biological target: T16, OR10AG1 (Homo sapiens) (UniProt Q8NH19)
T16 sequence (whole entry): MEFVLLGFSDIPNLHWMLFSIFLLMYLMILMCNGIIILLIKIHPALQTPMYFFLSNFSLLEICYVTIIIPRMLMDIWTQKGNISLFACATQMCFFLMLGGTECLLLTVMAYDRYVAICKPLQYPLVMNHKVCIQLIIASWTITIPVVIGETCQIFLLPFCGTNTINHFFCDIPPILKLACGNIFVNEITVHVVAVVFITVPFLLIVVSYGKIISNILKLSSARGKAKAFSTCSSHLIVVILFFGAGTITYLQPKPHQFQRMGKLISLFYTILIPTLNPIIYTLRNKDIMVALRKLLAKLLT
In short: as §1

OR10C1 (Homo sapiens) = biological target: T17, OR10C1 (Homo sapiens) (UniProt Q96KK4)
T17 sequence (whole entry): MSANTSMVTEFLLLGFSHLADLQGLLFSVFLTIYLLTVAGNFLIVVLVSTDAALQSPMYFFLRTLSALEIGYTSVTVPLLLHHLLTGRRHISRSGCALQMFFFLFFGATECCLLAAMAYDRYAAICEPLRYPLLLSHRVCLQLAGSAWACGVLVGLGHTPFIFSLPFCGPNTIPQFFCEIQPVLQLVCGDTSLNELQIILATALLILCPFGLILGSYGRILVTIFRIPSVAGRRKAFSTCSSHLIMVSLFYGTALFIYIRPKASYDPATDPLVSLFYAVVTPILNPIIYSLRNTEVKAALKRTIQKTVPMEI
In short: as §1

OR10D3 (Homo sapiens) = biological target: T18, OR10D3 (Homo sapiens) (UniProt Q8NH80)
T18 sequence (whole entry): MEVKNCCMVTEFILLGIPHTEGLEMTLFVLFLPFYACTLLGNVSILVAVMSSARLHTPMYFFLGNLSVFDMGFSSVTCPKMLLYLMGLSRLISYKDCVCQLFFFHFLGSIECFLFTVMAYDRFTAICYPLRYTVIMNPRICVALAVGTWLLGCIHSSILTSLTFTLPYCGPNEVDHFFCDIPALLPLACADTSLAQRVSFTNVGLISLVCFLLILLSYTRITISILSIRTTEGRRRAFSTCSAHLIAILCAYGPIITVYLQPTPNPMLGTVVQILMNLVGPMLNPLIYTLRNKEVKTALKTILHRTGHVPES
In short: as §1

Measured: odorant receptor agonist call

CC1=NC(C)C(C)S1 (stereo not drawn)
inactive: O5AP2 A105T | O5AU1 | O5H14 | O5H15 V108I S148T T167S | O6C65 T222A | O6C70 L181P | O7E24 S193F P242S | O7E24 | OR10A2 (Homo sapiens) | OR10A3 (Homo sapiens) | OR10A4 (Homo sapiens) | OR10A5 (Homo sapiens) | OR10A6 (Homo sapiens) | OR10A7 (Homo sapiens) | OR10AD1 (Homo sapiens) | OR10AG1 (Homo sapiens) | OR10C1 (Homo sapiens) | OR10D3 (Homo sapiens)

CCC(S)C(C)CO (stereo not drawn)
inactive: OR10A2 (Homo sapiens) | OR10A3 (Homo sapiens) | OR10A4 (Homo sapiens) | OR10A5 (Homo sapiens) | OR10A6 (Homo sapiens) | OR10A7 (Homo sapiens) | OR10AD1 (Homo sapiens) | OR10AG1 (Homo sapiens) | OR10C1 (Homo sapiens) | OR10D3 (Homo sapiens)
